Measured values taken from ChEMBL document CHEMBL4428078, “Discovery of S3-Truncated, C-6 Heteroaryl Substituted Aminothiazine β-Site APP Cleaving Enzyme-1 (BACE1) Inhibitors” (J Med Chem, 2016).

How the values were obtained:
[1] = Metabolic stability in mouse liver microsomes assessed as compound remaining at 0.5 uM measured after 10 mins; type: ADME, Microsome; conditions: read-out: Stability
Method in brief: (§1)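 Test compound at 0.5 µM incubated 10 min with mouse, rat or human liver microsomes. Read-out is percent of parent compound remaining.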

[2] = Metabolic stability in rat liver microsomes assessed as compound remaining at 0.5 uM measured after 10 mins; type: ADME, Microsome; conditions: read-out: Stability; method in brief: as §1
[3] = target: Beta-secretase 1 (Homo sapiens, UniProt P56817); assay: Inhibition of BACE1 in human H4 cells expressing swedish mutant APP751 assessed as reduction in amyloid beta level measured after 19 hrs; type: cell-based
[4] = Metabolic stability in human liver microsomes assessed as compound remaining at 0.5 uM measured after 10 mins; type: ADME, Microsome; conditions: read-out: Stability; method in brief: as §1

Sequence of Beta-secretase 1 (P56817 whole entry): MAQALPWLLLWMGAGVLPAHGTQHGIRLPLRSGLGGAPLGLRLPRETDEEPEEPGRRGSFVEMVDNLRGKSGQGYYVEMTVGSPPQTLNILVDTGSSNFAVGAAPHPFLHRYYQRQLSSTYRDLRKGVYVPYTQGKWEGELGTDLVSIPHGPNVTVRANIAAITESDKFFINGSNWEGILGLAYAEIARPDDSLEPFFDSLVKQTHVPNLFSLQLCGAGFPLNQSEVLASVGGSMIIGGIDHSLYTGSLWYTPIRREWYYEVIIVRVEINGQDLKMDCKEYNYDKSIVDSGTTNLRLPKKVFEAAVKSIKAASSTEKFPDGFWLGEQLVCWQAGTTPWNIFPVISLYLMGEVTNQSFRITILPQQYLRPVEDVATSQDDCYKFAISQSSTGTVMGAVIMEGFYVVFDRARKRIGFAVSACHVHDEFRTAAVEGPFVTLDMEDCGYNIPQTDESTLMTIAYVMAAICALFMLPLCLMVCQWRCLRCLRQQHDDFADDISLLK

| SMILES | remaining at 10 min, 0.5 µM [1] [%] | remaining at 10 min, 0.5 µM [2] [%] | IC50 [3] [nM] | remaining at 10 min, 0.5 µM [4] [%] |
| --- | --- | --- | --- | --- |
| Cc1noc(C(F)F)c1[C@@H]1C[C@@](C)(c2ccc(F)cc2F)N=C(N)S1 | 59 | 67 | 420 | 35 |
| Cc1noc(-c2ccc(F)cc2)c1[C@@H]1C[C@@](C)(c2ccc(F)cc2F)N=C(N)S1 | 53 | 88 | 410 | 45 |
| Cc1noc(-c2ccccc2)c1[C@@H]1C[C@@](C)(c2ccc(F)cc2F)N=C(N)S1 | 6 | 20 | 230 | 39 |
| Cc1noc(C)c1[C@@H]1C[C@@](C)(c2ccc(F)cc2)N=C(N)S1 | 90 | 78 | 600 | 73 |
| Cc1onc(-c2ccccc2)c1[C@@H]1C[C@@](C)(c2ccc(F)cc2F)N=C(N)S1 | 12 | 13 | 160 | 38 |
| CCc1noc(CC)c1[C@@H]1C[C@@](C)(c2ccc(F)cc2F)N=C(N)S1 | 59 | 67 | 420 | 35 |
| Cc1noc(C)c1[C@@H]1C[C@@](C)(c2ccccc2)N=C(N)S1 | 78 | 81 | 480 | 86 |
| Cc1noc(C)c1[C@@H]1C[C@@](C)(c2sccc2Cl)N=C(N)S1 | 21 | 12 | 300 | 11 |
